Laboratory results reported in ChEMBL document CHEMBL1132281, “Compounds that activate the mouse melanocortin-1 receptor identified by screening a small molecule library based upon the beta-turn” (J Med Chem, 1999).

biological target: Melanocyte-stimulating hormone receptor (Mus musculus, UniProt Q01727); assay: Agonistic activity against mouse Melanocortin 1 receptor (mMC1R); format: functional
Method in brief: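 HEK-293 cells (DMEM, 10% fetal calf serum) stably expressing the mouse receptor (pCDNA3, G418 selection) were transfected with a CRE/β-galactosidase reporter. At 48 h post-transfection, cells were stimulated for 6 h in DMEM with 0.1 mg/mL BSA and 0.1 mM IBMX, at 10^-4 to 10^-10 M in triplicate. Lysates were read with ONPG at 37° (OD405), and the data were normalized to protein (OD595) and to forskolin (10^-4 M).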

Chain of Melanocyte-stimulating hormone receptor (Q01727 whole entry): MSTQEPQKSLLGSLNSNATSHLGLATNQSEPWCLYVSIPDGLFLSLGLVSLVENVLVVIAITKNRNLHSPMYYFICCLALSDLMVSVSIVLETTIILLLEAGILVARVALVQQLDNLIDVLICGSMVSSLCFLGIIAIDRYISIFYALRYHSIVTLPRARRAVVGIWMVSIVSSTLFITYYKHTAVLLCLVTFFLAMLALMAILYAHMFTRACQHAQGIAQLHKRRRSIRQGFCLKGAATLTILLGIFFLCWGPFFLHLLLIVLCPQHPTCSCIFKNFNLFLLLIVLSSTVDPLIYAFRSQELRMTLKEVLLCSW

Row | SMILES | EC50
1 | CC(=O)N[C@@H](Cc1c[nH]cn1)C(=O)N[C@H](Cc1ccccc1)C(=O)NCC(=O)N[C@H](Cc1c[nH]c2ccccc12)C(N)=O | > 100 µM
2 | CC(=O)N[C@@H](Cc1c[nH]cn1)C(=O)N[C@H](Cc1ccccc1)C(=O)N[C@@H](CCCCN)C(=O)N[C@H](Cc1c[nH]c2ccccc12)C(N)=O | > 100 µM
3 | CC(=O)N[C@H](Cc1ccccc1)C(=O)N[C@@H](CCCCN)C(=O)N[C@H](Cc1c[nH]c2ccccc12)C(N)=O | > 100 µM
4 | CC(=O)N[C@@H](Cc1cnc[nH]1)C(=O)N[C@H](Cc1ccccc1)C(=O)N[C@@H](C)C(=O)N[C@H](Cc1c[nH]c2ccccc12)C(N)=O | > 100 µM
5 | CC(=O)N[C@H](Cc1ccccc1)C(=O)N[C@@H](CCC(N)=O)C(=O)N[C@H](Cc1c[nH]c2ccccc12)C(N)=O | 100 µM
6 | CC(=O)N[C@H](Cc1ccccc1)C(=O)N[C@@H](C)C(=O)N[C@H](Cc1c[nH]c2ccccc12)C(N)=O | > 100 µM

Results, then the molecule that gave them:

Row | EC50 | SMILES
7 | 100 µM | CC(=O)N[C@H](Cc1ccccc1)C(=O)NCC(=O)N[C@H](Cc1c[nH]c2ccccc12)C(N)=O
8 | 63.4 µM | NCCCC[C@H]1NC(=O)[C@H](Cc2c[nH]c3ccccc23)SCCN(CCc2ccccc2)C1=O
9 | 100 µM | CC(=O)N[C@@H](Cc1c[nH]cn1)C(=O)N[C@H](Cc1ccccc1)C(=O)N[C@@H](CCC(N)=O)C(=O)N[C@H](Cc1c[nH]c2ccccc12)C(N)=O
10 | 42.5 µM | O=C1[C@H]2CCCN2C(=O)C(Cc2ccc3ccccc3c2)SCCN1CCc1c[nH]c2ccccc12 (stereo not given in full)
